Source: ChEMBL document CHEMBL4145650, “Napabucasin and Related Heterocycle-Fused Naphthoquinones as STAT3 Inhibitors with Antiproliferative Activity against Cancer Cells” (J Nat Prod, 2018)
Activity calls are given as the source filed them. The calls are words filed in the database; no cut-off is given here.

Legend:
[1] = test system: MDA-MB-231; test: Induction of apoptosis in human MDA-MB-231 cells assessed as viable cells at 10 umol/L measured after 8 hrs by annexin-V-FITC/7-AAD staining based flow cytometric analysis (reference value: 97 to 98%); format: functional; details: MDA-MB-231, 8 h, read-out: Activity
[2] = test system: MDA-MB-231; test: Cell cycle arrest in human MDA-MB-231 cells assessed as accumulation at G2 phase at 3 uM measured after 24 hrs by propidium iodide staining based flow cytometry (reference value: 23%); format: functional
[3] = test system: MDA-MB-231; test: Antiproliferative activity against human MDA-MB-231 cells measured after 48 hrs by MTT assay; format: functional, cell-based; details: MDA-MB-231, 48 h
Procedure, shortened: (§1)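 Cells kept in 10% FBS medium with penicillin/streptomycin/L-glutamine at 37 °C, 5% CO2 (MDA-MB-231 in DMEM, K562 in RPMI 1640). Viability read by MTT reduction to formazan after 48 h of exposure. IC50 obtained by nonlinear regression against vehicle control, given as mean ±SD of three independent experiments (n = 2 where footnoted).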

[4] = test system: MDA-MB-231; test: Induction of apoptosis in human MDA-MB-231 cells assessed as late apoptotic cells at 10 umol/L measured after 8 hrs by annexin-V-FITC/7-AAD staining based flow cytometric analysis relative to control; format: functional
[5] = test system: MDA-MB-231; test: Cell cycle arrest in human MDA-MB-231 cells assessed as accumulation at S phase at 10 uM measured after 24 hrs by propidium iodide staining based flow cytometry (reference value: 12%); format: functional
[6] = molecular target: T1, Signal transducer and activator of transcription 3 (Homo sapiens, UniProt P40763); test: Binding affinity to STAT3 in human MDA-MB-231 cells at 100 uM measured after 1 hr by DARTS-Western blot analysis; format: cell-based
Procedure, shortened: (§2)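 A nondenaturing lysate of MDA-MB-231 cells (M-PER with protease and phosphatase inhibitors) was incubated with compound at 100 μmol/L or DMSO for 1 h at room temperature in the dark. TNC buffer pH 8.0 was added, then thermolysin (1:3000 of protein) for 30 min at room temperature; undigested controls were kept. Run on SDS-PAGE with 10 μg protein per lane, then Western blot with anti-STAT3.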

[7] = molecular target: T1, Signal transducer and activator of transcription 3; test: Binding affinity to STAT3 in human MDA-MB-231 cells at 100 uM treated for 1 hr followed by thermolysin addition measured after 30 mins by DARTS-Western blot analysis; format: cell-based; procedure, shortened: as §2
[8] = test system: MDA-MB-231; test: Effect on total STAT3 level in human MDA-MB-231 cells at 0.1 to 30 umol/L after 4 hrs by HTRF assay; format: cell-based; details: mda-mb-231, 4 h
Procedure, shortened: (§3)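 MDA-MB-231 cells (10^5/well) were left to adhere overnight, serum-starved for 4 h in DMEM, then treated with 0.1–30 μmol/L compound (0.5% final DMSO) for 4 h at 37 °C. Lysates were incubated 24 h at room temperature with Eu-cryptate/d2 antibody pairs for phospho-STAT3 (Y705) or total STAT3. The 665/620 nm HTRF ratio was taken and phospho/total normalized. EC50 was obtained by nonlinear regression.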

[9] = test system: MDA-MB-231; test: Cell cycle arrest in human MDA-MB-231 cells assessed as accumulation at S phase at 3 uM measured after 24 hrs by propidium iodide staining based flow cytometry (reference value: 12%); format: functional
[10] = test system: MDA-MB-231; test: Cell cycle arrest in human MDA-MB-231 cells assessed as accumulation at G1 phase at 30 uM measured after 24 hrs by propidium iodide staining based flow cytometry (reference value: 62%); format: functional
[11] = test system: MDA-MB-231; test: Cell cycle arrest in human MDA-MB-231 cells assessed as accumulation at sub-G0 phase at 3 uM measured after 24 hrs by propidium iodide staining based flow cytometry (reference value: 3%); format: functional
[12] = test system: MDA-MB-231; test: Cell cycle arrest in human MDA-MB-231 cells assessed as accumulation at sub-G0 phase at 1 uM measured after 24 hrs by propidium iodide staining based flow cytometry (reference value: 3%); format: functional
[13] = test system: MDA-MB-231; test: Induction of apoptosis in human MDA-MB-231 cells assessed as viable cells at 10 umol/L measured after 6 hrs by annexin-V-FITC/7-AAD staining based flow cytometric analysis (reference value: 97 to 98%); format: functional; details: MDA-MB-231, 6 h, read-out: Activity
[14] = test system: MDA-MB-231; test: Cell cycle arrest in human MDA-MB-231 cells assessed as accumulation at sub-G0 phase at 30 uM measured after 24 hrs by propidium iodide staining based flow cytometry (reference value: 3%); format: functional
[15] = test system: MDA-MB-231; test: Cell cycle arrest in human MDA-MB-231 cells assessed as accumulation at S phase at 1 uM measured after 24 hrs by propidium iodide staining based flow cytometry (reference value: 12%); format: functional
[16] = test system: MDA-MB-231; test: Induction of apoptosis in human MDA-MB-231 cells assessed as increase in early apoptotic cells at 10 umol/L measured after 4 to 24 hrs by annexin-V-FITC/7-AAD staining based flow cytometric analysis; format: functional, cell-based
[17] = test system: MDA-MB-231; test: Induction of apoptosis in human MDA-MB-231 cells assessed as viable cells at 10 umol/L measured after 24 hrs by annexin-V-FITC/7-AAD staining based flow cytometric analysis (reference value: 97 to 98%); format: functional; details: MDA-MB-231, 24 h, read-out: Activity
[18] = molecular target: T1, Signal transducer and activator of transcription 3; test: Inhibition of STAT3 phosphorylation at Y705 in human MDA-MB-231 cells assessed as reduction in ratio of phosphorylated STAT3 to total STAT3 level after 4 hrs by HTRF assay; format: cell-based; procedure, shortened: as §3
[19] = test system: MDA-MB-231; test: Cell cycle arrest in human MDA-MB-231 cells assessed as accumulation at G2 phase at 1 uM measured after 24 hrs by propidium iodide staining based flow cytometry (reference value: 23%); format: functional
[20] = test system: MDA-MB-231; test: Induction of apoptosis in human MDA-MB-231 cells assessed as late apoptotic cells at 10 umol/L measured after 24 hrs by annexin-V-FITC/7-AAD staining based flow cytometric analysis relative to control; format: functional
[21] = test system: MDA-MB-231; test: Cell cycle arrest in human MDA-MB-231 cells assessed as accumulation at G2 phase at 30 uM measured after 24 hrs by propidium iodide staining based flow cytometry (reference value: 23%); format: functional
[22] = test system: MDA-MB-231; test: Induction of apoptosis in human MDA-MB-231 cells assessed as viable cells at 10 umol/L measured after 4 hrs by annexin-V-FITC/7-AAD staining based flow cytometric analysis (reference value: 97 to 98%); format: functional; details: MDA-MB-231, 4 h, read-out: Activity
[23] = test system: MDA-MB-231; test: Cell cycle arrest in human MDA-MB-231 cells assessed as accumulation at S phase at 30 uM measured after 24 hrs by propidium iodide staining based flow cytometry (reference value: 12%); format: functional
[24] = test system: MDA-MB-231; test: Cell cycle arrest in human MDA-MB-231 cells assessed as accumulation at G1 phase at 10 uM measured after 24 hrs by propidium iodide staining based flow cytometry (reference value: 62%); format: functional
[25] = test system: MDA-MB-231; test: Cell cycle arrest in human MDA-MB-231 cells assessed as accumulation at G2 phase at 10 uM measured after 24 hrs by propidium iodide staining based flow cytometry (reference value: 23%); format: functional
[26] = test system: MDA-MB-231; test: Induction of apoptosis in human MDA-MB-231 cells assessed as viable cells at 10 umol/L measured after 2 hrs by annexin-V-FITC/7-AAD staining based flow cytometric analysis (reference value: 97 to 98%); format: functional; details: MDA-MB-231, 2 h, read-out: Activity
[27] = test system: K562; test: Antiproliferative activity against human K562 cells measured after 48 hrs by MTT assay; format: functional, cell-based; details: K562, 48 h; procedure, shortened: as §1
[28] = test system: MDA-MB-231; test: Cell cycle arrest in human MDA-MB-231 cells assessed as accumulation at G1 phase at 1 uM measured after 24 hrs by propidium iodide staining based flow cytometry (reference value: 62%); format: functional
[29] = test system: MDA-MB-231; test: Induction of apoptosis in human MDA-MB-231 cells assessed as late apoptotic cells at 10 umol/L measured after 4 hrs by annexin-V-FITC/7-AAD staining based flow cytometric analysis relative to control; format: functional
[30] = test system: MDA-MB-231; test: Induction of apoptosis in human MDA-MB-231 cells assessed as late apoptotic cells at 10 umol/L measured after 4 hrs by annexin-V-FITC/7-AAD staining based flow cytometric analysis relative to control
[31] = molecular target: T1, Signal transducer and activator of transcription 3; test: Inhibition of STAT3 phosphorylation at Y705 in human MDA-MB-231 cells after 4 hrs by HTRF assay; format: cell-based; procedure, shortened: as §3
[32] = test system: MDA-MB-231; test: Cell cycle arrest in human MDA-MB-231 cells assessed as accumulation at G1 phase at 3 uM measured after 24 hrs by propidium iodide staining based flow cytometry (reference value: 62%); format: functional
[33] = test system: K562; test: Induction of superoxide generation in human K562 cells at 5 umol/L measured after 24 hrs in presence of NQO1 inhibitor dicoumarol by DHE staining based flow cytometry; format: functional, cell-based
Procedure, shortened: (§4)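 Cells were treated with compound at 5 μmol/L or DMSO for 24 h, with or without dicoumarol preincubation (5 μmol/L, 30 min), then stained with DHE for 30 min. 2-OH-DHE fluorescence was read by flow cytometry and expressed relative to vehicle control. At least three independent measurements.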

[34] = test system: MDA-MB-231; test: Cell cycle arrest in human MDA-MB-231 cells assessed as accumulation at sub-G0 phase at 10 uM measured after 24 hrs by propidium iodide staining based flow cytometry (reference value: 3%); format: functional
[35] = test system: MDA-MB-231; test: Induction of superoxide generation in human MDA-MB-231 cells at 5 umol/L measured after 24 hrs in presence of NQO1 inhibitor dicoumarol by DHE staining based flow cytometry; format: functional, cell-based; procedure, shortened: as §4
[36] = test system: MDA-MB-231; test: Induction of superoxide generation in human MDA-MB-231 cells at 5 umol/L measured after 24 hrs by DHE staining based flow cytometry; format: functional, cell-based; procedure, shortened: as §4
[37] = test system: K562; test: Induction of superoxide generation in human K562 cells at 5 umol/L measured after 24 hrs by DHE staining based flow cytometry; format: functional, cell-based; procedure, shortened: as §4
[38] = test system: MDA-MB-231; test: Induction of apoptosis in human MDA-MB-231 cells assessed as late apoptotic cells at 10 umol/L measured after 6 hrs by annexin-V-FITC/7-AAD staining based flow cytometric analysis relative to control; format: functional
[39] = test system: MDA-MB-231; test: Induction of apoptosis in human MDA-MB-231 cells assessed as early apoptotic cells at 10 umol/L measured after 24 hrs by annexin-V-FITC/7-AAD staining based flow cytometric analysis relative to control; format: functional
[40] = test system: MDA-MB-231; test: Induction of apoptosis in human MDA-MB-231 cells assessed as early apoptotic cells at 10 umol/L measured after 8 hrs by annexin-V-FITC/7-AAD staining based flow cytometric analysis relative to control; format: functional
[41] = test system: MDA-MB-231; test: Induction of apoptosis in human MDA-MB-231 cells assessed as early apoptotic cells at 10 umol/L measured after 6 hrs by annexin-V-FITC/7-AAD staining based flow cytometric analysis relative to control; format: functional

T1 sequence (P40763 whole entry): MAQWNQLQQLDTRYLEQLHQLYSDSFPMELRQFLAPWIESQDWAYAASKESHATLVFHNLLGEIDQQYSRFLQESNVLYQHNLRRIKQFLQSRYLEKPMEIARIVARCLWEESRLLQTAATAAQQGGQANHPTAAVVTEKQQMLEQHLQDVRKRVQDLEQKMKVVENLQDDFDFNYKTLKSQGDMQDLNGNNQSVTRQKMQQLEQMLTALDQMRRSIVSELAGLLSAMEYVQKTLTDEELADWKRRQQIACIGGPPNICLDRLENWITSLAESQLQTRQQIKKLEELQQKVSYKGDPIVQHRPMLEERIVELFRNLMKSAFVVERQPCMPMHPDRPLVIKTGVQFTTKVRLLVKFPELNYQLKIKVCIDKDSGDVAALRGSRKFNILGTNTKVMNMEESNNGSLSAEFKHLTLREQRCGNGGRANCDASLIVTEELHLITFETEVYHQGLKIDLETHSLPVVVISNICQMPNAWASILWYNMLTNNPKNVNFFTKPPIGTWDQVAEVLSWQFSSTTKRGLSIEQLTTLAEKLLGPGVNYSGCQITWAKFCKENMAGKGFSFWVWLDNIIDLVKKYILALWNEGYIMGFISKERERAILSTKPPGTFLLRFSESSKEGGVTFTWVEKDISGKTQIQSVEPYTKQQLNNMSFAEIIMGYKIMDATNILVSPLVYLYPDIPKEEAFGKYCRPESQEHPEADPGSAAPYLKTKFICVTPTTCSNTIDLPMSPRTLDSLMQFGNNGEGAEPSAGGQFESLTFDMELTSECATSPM

| Structure (SMILES) | viability at 10 µM [1] | Activity [2] | IC50 [3] | Activity [4] | Activity [5] | Activity [9] | Activity [10] | Activity [11] | Activity [12] | viability at 10 µM [13] | Activity [14] | Activity [15] | viability at 10 µM [17] | Activity [19] | Activity [20] | Activity [21] | viability at 10 µM [22] | Activity [23] | Activity [24] | Activity [25] | also measured |
| --- | --- | --- | --- | --- | --- | --- | --- | --- | --- | --- | --- | --- | --- | --- | --- | --- | --- | --- | --- | --- | --- |
| CC(=O)c1cc2c(o1)-c1ccccc1C(=O)C2=O | 67% | 23% | 740 nM | 31% | 15% | 13% | 60% | 5% | 3% | 83% | 5% | 14% | 9% | 23% | 89% | 20% | 82% | 15% | 63% | 20% | Activity [6]: inactive; Activity [7]: Active; Activity [8]: Non-Toxic; Activity [16]: inactive; EC50 [18]: 800 nM; viability at 10 µM [26]: 93%; IC50 [27]: 1100 nM; Activity [28]: 60%; Activity [29]: 14%; Activity [30]: 14%; EC50 [31]: 870 nM; Activity [32]: 59%; Activity [33]: inactive; Activity [34]: inactive |
| CC1(C)CCC2=C(O1)c1ccccc1C(=O)C2=O [LAPACHONE] | 86% | 21% | 4300 nM | 8% | 18% | 14% | 57% | 3% | 4% | 90% | 3% | 14% | 38% | 20% | 48% | 24% | 93% | 16% | 53% | 27% | Activity [35]: inactive; Activity [36]: inactive; Activity [37]: inactive; Activity [38]: 7%; Activity [39]: 15%; viability at 10 µM [26]: 97%; IC50 [27]: 1600 nM; Activity [28]: 62%; Activity [32]: 63%; Activity [33]: inactive; Activity [40]: 7%; Activity [34]: 3%; Activity [41]: 4% |
